Reference: paper PMC6736640 (ACS chemical neuroscience, 2018)

Biological target: Asyn fibrils (Homo sapiens, UniProt P37840)
Assay: Radioligand competition binding on Asyn fibrils with [3H]1
In short: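 Recombinant human Asyn fibrils at 150 nM incubated with 2 nM [3H]1 and test compound (1–1000 nM) in 30 mM Tris-HCl pH 7.4 with 0.1% BSA for 2 h at 37 °C. Bound ligand separated by vacuum filtration through 1.0 μm glass fiber filters, washed three times with cold buffer, and counted by scintillation after overnight incubation. Triplicates. EC50 from sigmoidal fit; Ki = EC50/(1+[radioligand]/Kd).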

Q: With `COc1ccc(/C=C/c2cc(-c3nccs3)on2)cc1` [compound 1, (E)-3-(4-methoxystyryl)-5-(thiazol-2-yl)isoxazole] as the molecule, how does the Kd read?
A: The Kd was 47 nM.
